ChEMBL document CHEMBL3120083, “Discovery of N-[4-[6-tert-butyl-5-methoxy-8-(6-methoxy-2-oxo-1H-pyridin-3-yl)-3-quinolyl]phenyl]methanesulfonamide (RG7109), a potent inhibitor of the hepatitis C virus NS5B polymerase” (J Med Chem, 2014)

How the values were obtained:
[1] = test system: Hepatitis C virus; assay: Antiviral activity against Hepatitis C virus genotype 1b Con1 infected in human 2209-23 cells after 72 hrs by luciferase reporter gene assay; type: functional, organism-based, Hepacivirus hominis; details: isolate Con1, 2209-23, 72 h
In short: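 Stable GT-1b Con1 subgenomic replicon cell line expressing a renilla luciferase reporter, used as the readout of inhibition. EC50 from luciferase signal, n 2.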

[2] = test system: Hepatitis C virus; assay: Antiviral activity against Hepatitis C virus genotype 1a H77 infected in human 2209-23 cells after 72 hrs by luciferase reporter gene assay; type: functional, organism-based, Hepacivirus hominis; details: genotype 1a H77, 2209-23, 72 h
[3] = test system: Hepatocyte; assay: Intrinsic clearance in rat hepatocytes assessed per 10^6 cells; type: ADME, cell-based
In short: (§1)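 Suspended hepatocytes (about 1.0×10^6 cells/mL) in Williams' medium E with glutamine, antibiotics, insulin, dexamethasone and 10% FCS, 37 °C, 5% CO2, shaken at 900 rpm. Compound at 0.1–10.0 μM. Stopped with methanol plus internal standard at 2–180 min. Parent remaining by LC/MS/MS peak area ratio, in duplicate.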

[4] = test system: Hepatocyte; assay: Intrinsic clearance in human hepatocytes assessed per 10^6 cells; type: ADME, cell-based; in short: as §1
[5] = Oral bioavailability in Beagle dog at 30 mg/kg of amorphus MBP compound; type: ADME, organism-based, Canis lupus familiaris; details: in vivo
In short: (§2)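 Single oral dose by gavage in 2% Klucel LF in water (the amorphous MBP was made by solvent-controlled co-precipitation with Eudragit L100-55 from DMA into chilled pH 3.0 dilute HCl), n = 3. EDTA blood typically sampled at 0.25, 0.5, 1, 2, 4, 6, 8 and 24 h. Plasma levels by LC/MS/MS after acetonitrile protein precipitation.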

[6] = AUC (0 to infinity) in Beagle dog at 30 mg/kg, po of amorphus MBP compound; type: ADME, organism-based, Canis lupus familiaris; set-up: time infinity, dose 30 mg/kg, route oral; details: plasma; in short: as §2
[7] = Drug uptake in Beagle dog at 30 mg/kg, po of amorphus MBP compound measured at 8 hrs; type: ADME, organism-based, Canis lupus familiaris; set-up: dose 30 mg/kg, route oral; details: in vivo, read-out: Drug uptake; in short: as §2
[8] = Half life in Beagle dog at 0.86 mg/kg, iv; type: ADME, organism-based, Canis lupus familiaris; set-up: dose 0.86 mg/kg, route intravenous; details: in vivo
In short: (§3)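 Single IV bolus by tail vein or jugular cannula in 2% dimethyl acetamide/20% PEG400/23.4% HPBCD, n = 3. EDTA blood taken at typically 0.08, 0.25, 0.5, 1, 2, 4, 6, 8 and 24 h. Plasma assayed by LC/MS/MS after acetonitrile protein precipitation; clearance, Vdss and t1/2 derived from the plasma data.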

[9] = Cmax in Beagle dog at 30 mg/kg, po of amorphus MBP compound; type: ADME, organism-based, Canis lupus familiaris; set-up: dose 30 mg/kg, route oral; details: in vivo; in short: as §2
[10] = Volume of distribution at steady state in Beagle dog at 0.86 mg/kg, iv; type: ADME, organism-based, Canis lupus familiaris; set-up: dose 0.86 mg/kg, route intravenous; details: in vivo, read-out: Vdss; in short: as §3
[11] = Clearance in Beagle dog at 0.86 mg/kg, iv; type: ADME, organism-based, Canis lupus familiaris; set-up: dose 0.86 mg/kg, route intravenous; details: in vivo; in short: as §3
[12] = Oral bioavailability in Wistar/Han rat at 30 mg/kg of amorphus MBP compound; type: ADME, organism-based; details: in vivo; in short: as §2
[13] = Drug uptake in Wistar/Han rat at 30 mg/kg, po of amorphus MBP compound measured at 8 hrs; type: ADME, organism-based; set-up: dose 30 mg/kg, route oral; details: in vivo, read-out: Drug uptake; in short: as §2
[14] = Cmax in Wistar/Han rat at 30 mg/kg, po of amorphus MBP compound; type: ADME, organism-based; set-up: dose 30 mg/kg, route oral; details: in vivo; in short: as §2
[15] = Half life in Wistar/Han rat at 2.6 mg/kg, iv; type: ADME, organism-based; set-up: dose 2.6 mg/kg, route intravenous; details: in vivo; in short: as §3
[16] = Volume of distribution at steady state in Wistar/Han rat at 2.6 mg/kg, iv; type: ADME, organism-based; set-up: dose 2.6 mg/kg, route intravenous; details: in vivo, read-out: Vdss; in short: as §3
[17] = test system: Hepatitis C virus; assay: Antiviral activity against Hepatitis C virus genotype 1b clinical isolate RO-10 expressing NS5B assessed as inhibition of viral replication after 4 days by luciferase reporter gene assay; type: functional, organism-based, Hepacivirus hominis; details: genotype 1b clinical isolate RO-10, 96 h
[18] = test system: Hepatitis C virus; assay: Antiviral activity against Hepatitis C virus genotype 1b clinical isolate RO-8 expressing NS5B assessed as inhibition of viral replication after 4 days by luciferase reporter gene assay; type: functional, organism-based, Hepacivirus hominis; details: genotype 1b clinical isolate RO-8, 96 h
[19] = test system: Hepatitis C virus; assay: Antiviral activity against Hepatitis C virus genotype 1b clinical isolate RO-7 expressing NS5B assessed as inhibition of viral replication after 4 days by luciferase reporter gene assay; type: functional, organism-based, Hepacivirus hominis; details: genotype 1b clinical isolate RO-7, 96 h
[20] = test system: Hepatitis C virus; assay: Antiviral activity against Hepatitis C virus genotype 1b clinical isolate RO-4 expressing NS5B assessed as inhibition of viral replication after 4 days by luciferase reporter gene assay; type: functional, organism-based, Hepacivirus hominis; details: genotype 1b clinical isolate RO-4, 96 h
[21] = test system: Hepatitis C virus; assay: Antiviral activity against Hepatitis C virus genotype 1b clinical isolate RO-3 expressing NS5B assessed as inhibition of viral replication after 4 days by luciferase reporter gene assay; type: functional, organism-based, Hepacivirus hominis; details: genotype 1b clinical isolate RO-3, 96 h
[22] = test system: Hepatitis C virus; assay: Antiviral activity against Hepatitis C virus genotype 1b clinical isolate RO-2 expressing NS5B assessed as inhibition of viral replication after 4 days by luciferase reporter gene assay; type: functional, organism-based, Hepacivirus hominis; details: genotype 1b clinical isolate RO-2, 96 h
[23] = test system: Hepatitis C virus; assay: Antiviral activity against Hepatitis C virus genotype 1b clinical isolate RO-1 expressing NS5B assessed as inhibition of viral replication after 4 days by luciferase reporter gene assay; type: functional, organism-based, Hepacivirus hominis; details: genotype 1b clinical isolate RO-1, 96 h
[24] = test system: Hepatitis C virus; assay: Antiviral activity against Hepatitis C virus genotype 1b Con1 expressing NS5B assessed as inhibition of viral replication after 4 days by luciferase reporter gene assay; type: functional, organism-based, Hepacivirus hominis; details: isolate Con1, 96 h
[25] = test system: Hepatitis C virus; assay: Antiviral activity against Hepatitis C virus genotype 1a clinical isolate RO-41 expressing NS5B assessed as inhibition of viral replication after 4 days by luciferase reporter gene assay; type: functional, organism-based, Hepacivirus hominis; details: genotype 1a clinical isolate RO-41, 96 h
[26] = test system: Hepatitis C virus; assay: Antiviral activity against Hepatitis C virus genotype 1a clinical isolate RO-38 expressing NS5B assessed as inhibition of viral replication after 4 days by luciferase reporter gene assay; type: functional, organism-based, Hepacivirus hominis; details: genotype 1a clinical isolate RO-38, 96 h
[27] = test system: Hepatitis C virus; assay: Antiviral activity against Hepatitis C virus genotype 1a clinical isolate RO-35 expressing NS5B assessed as inhibition of viral replication after 4 days by luciferase reporter gene assay; type: functional, organism-based, Hepacivirus hominis; details: genotype 1a clinical isolate RO-35, 96 h
[28] = test system: Hepatitis C virus; assay: Antiviral activity against Hepatitis C virus genotype 1a clinical isolate RO-34 expressing NS5B assessed as inhibition of viral replication after 4 days by luciferase reporter gene assay; type: functional, organism-based, Hepacivirus hominis; details: genotype 1a clinical isolate RO-34, 96 h
[29] = test system: Hepatitis C virus; assay: Antiviral activity against Hepatitis C virus genotype 1a clinical isolate RO-33 expressing NS5B assessed as inhibition of viral replication after 4 days by luciferase reporter gene assay; type: functional, organism-based, Hepacivirus hominis; details: genotype 1a clinical isolate RO-33, 96 h
[30] = test system: Hepatitis C virus; assay: Antiviral activity against Hepatitis C virus genotype 1a clinical isolate RO-28 expressing NS5B assessed as inhibition of viral replication after 4 days by luciferase reporter gene assay; type: functional, organism-based, Hepacivirus hominis; details: genotype 1a clinical isolate RO-28, 96 h
[31] = test system: Hepatitis C virus; assay: Antiviral activity against Hepatitis C virus genotype 1a clinical isolate RO-18 expressing NS5B assessed as inhibition of viral replication after 4 days by luciferase reporter gene assay; type: functional, organism-based, Hepacivirus hominis; details: genotype 1a clinical isolate RO-18, 96 h
[32] = test system: Hepatitis C virus; assay: Antiviral activity against Hepatitis C virus genotype 1a H77 expressing NS5B assessed as inhibition of viral replication after 4 days by luciferase reporter gene assay; type: functional, organism-based, Hepacivirus hominis; details: genotype 1a H77, 96 h
[33] = test system: Hepatitis C virus; assay: Antiviral activity against Hepatitis C virus genotype 1b Con1 infected in human 2209-23 cells after 72 hrs by luciferase reporter gene assay in presence of 40% human serum; type: functional, organism-based, Hepacivirus hominis; details: isolate Con1, 2209-23, 72 h
[34] = test system: Hepatitis C virus; assay: Antiviral activity against Hepatitis C virus genotype 1a H77 infected in human 2209-23 cells after 72 hrs by luciferase reporter gene assay in presence of 40% human serum; type: functional, organism-based, Hepacivirus hominis; details: genotype 1a H77, 2209-23, 72 h
[35] = AUC (0 to infinity) in Wistar/Han rat at 30 mg/kg, po of amorphus MBP compound; type: ADME, organism-based; set-up: time infinity, dose 30 mg/kg, route oral; details: plasma; in short: as §2
[36] = Thermodynamic solubility of the compound; type: physicochemical; details: read-out: Therm_solubility
[37] = Clearance in Wistar/Han rat at 2.6 mg/kg, iv; type: ADME, organism-based; set-up: dose 2.6 mg/kg, route intravenous; details: in vivo; in short: as §3
[38] = test system: Hepatitis C virus; assay: Antiviral activity against Hepatitis C virus genotype 1b clinical isolate RO-9 expressing NS5B assessed as inhibition of viral replication after 4 days by luciferase reporter gene assay; type: functional, organism-based, Hepacivirus hominis; details: genotype 1b clinical isolate RO-9, 96 h

## COc1c(C(C)(C)C)cc(-c2ccc(C)[nH]c2=O)c2ncc(-c3ccc(NS(C)(=O)=O)cc3)cc12
[1]
  EC50: 2 nM
[2]
  EC50: 4.2 nM

## COc1c(C2(C(F)F)CC2)cc(-n2ccc(=O)[nH]c2=O)c2ncc(-c3ccc(NS(C)(=O)=O)cc3)cc12
[3]
  CLH: 1.7 uL/min/10^6 cells
[4]
  CLH: 0.1 uL/min/10^6 cells
[1]
  EC50: 16 nM
[2]
  EC50: 95 nM

## COc1ccc(-c2cc(C(C)(C)C)c(OC)c3cc(-c4ccc(NS(C)(=O)=O)cc4)cnc23)c(=O)[nH]1
[5]
  bioavailability: 31%
[6]
  AUC(0-inf): 23700 ng·h/mL
[7]
  concentration at 8 h: 990 ng/mL
[8]
  half-life: 4.3 h
[9]
  Cmax: 1500 ng/mL
[10]
  Vd: 2.8 L/kg
[11]
  clearance: 7.5 mL/min/kg
[12]
  bioavailability: 26%
[13]
  concentration at 8 h: 620 ng/mL
[14]
  Cmax: 2100 ng/mL
[15]
  half-life: 4.3 h
[16]
  Vd: 2.2 L/kg
[17]
  EC50: 0.34 nM
[18]
  EC50: 0.33 nM
[19]
  EC50: 0.22 nM
[20]
  EC50: 0.11 nM
[21]
  EC50: 0.43 nM
[22]
  EC50: 0.19 nM
[23]
  EC50: 0.11 nM
[24]
  EC50: 0.32 nM
[25]
  EC50: 0.6 nM
[26]
  EC50: 4.3 nM
[27]
  EC50: 0.3 nM
[28]
  EC50: 0.5 nM
[29]
  EC50: 0.6 nM
[30]
  EC50: 0.9 nM
[31]
  EC50: 0.4 nM
[32]
  EC50: 0.3 nM
[33]
  EC50: 3.8 nM
  EC90: 19 nM
[34]
  EC50: 10 nM
  EC90: 63 nM
[35]
  AUC(0-inf): 13800 ng·h/mL
[36]
  solubility thermodynamic: < 1 µg/mL
[1]
  EC50: 1 nM
[37]
  clearance: 11.4 mL/min/kg
[38]
  EC50: 0.34 nM

## COc1c(/C=C/c2ccc(NS(C)(=O)=O)cc2)cc(-c2cc(F)c[nH]c2=O)cc1C(C)(C)C
[33]
  EC90: 128 nM
[34]
  EC90: 531 nM

## CC(C)(C)c1cc(-c2cc(F)c[nH]c2=O)c2ncc(-c3ccc(NS(C)(=O)=O)cc3)cc2c1
[1]
  EC50: 16 nM
[2]
  EC50: 25 nM
